As a reminder, the pIC50 is −log10 of the IC50, conventionally taken in molar units. A word on the inhibition: it is the relative decrease from the control value, in per cent. A low value points to a weak effect.

The text below walks through data of ChEMBL document CHEMBL5252540, “3-Aroyl-1,4-diarylpyrroles Inhibit Chronic Myeloid Leukemia Cell Growth through an Interaction with Tubulin” (ACS Med Chem Lett, 2017).

The test system of one test is MCF7. Briefly: Cytotoxicity against human MCF7 cells assessed as cell growth inhibition incubated for 3 days by trypan blue exclusion assay. The format is functional, cell-based. The following applies: MCF7, 72 h. Summed up:
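MCF-7 human breast carcinoma cells; growth inhibition; triplicate experiments.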

The target in a further test is Tubulin. The test can be described thus: Inhibition of tubulin (unknown origin) polymerization preincubated for 15 mins followed by GTP addition by turbidity based spectrophotometer analysis. The test is classed as protein-complex assay, Homo sapiens.
The target of a further test is Tubulin (Homo sapiens) (UniProt P68371+Q9H4B7+P0DPH7+P68366+Q13509+Q71U36+P04350+Q3ZCM7+P07437+P68363+Q9BQE3+Q6PEY2+Q13885+Q9BVA1+Q9BUF5). The test can be described thus: Inhibition of [3H]colchicine binding to tubulin (unknown origin) at 5 uM incubated for 10 mins relative to control. The format is protein-complex assay.
Test [1] concerns LAMA-84. Briefly: Antiproliferative activity against human LAMA-84 cells assessed as cell growth inhibition incubated for 48 hrs by MTT assay. The following applies: LAMA-84, 48 h. (Tetrazolium assays rely on reduction of a dye to a coloured formazan, in cell work by metabolically active cells.)
Test [2] concerns LAMA-84. Briefly: Antiproliferative activity against human LAMA-84 cells overexpressing BCR/ABL assessed as cell growth inhibition.
The test system of a further test is OVCAR-8. The test can be described thus: Cytotoxicity against human OVCAR-8 cells assessed as cell growth inhibition incubated for 3 days by trypan blue exclusion assay. The format is functional, cell-based. As to conditions: OVCAR-8, 72 h.
The next test deals with NCI/ADR-RES. The test can be described thus: Cytotoxicity against human NCI/ADR-RES cells overexpressing p-glycoprotein assessed as cell growth inhibition incubated for 3 days by trypan blue exclusion assay. The format is functional, cell-based. As to conditions: 72 h.

pIC50: −log10 of the molar value. Structures can show the parent of a compound that is named as a salt.

Consider `COc1cc(C(=O)c2cn(-c3cccc(C)c3)cc2-c2ccccc2)cc(OC)c1OC`, for which the pIC50 was 6.92 in the test with MCF7 and 5.77 on Tubulin. Moreover, the inhibition on Tubulin (Homo sapiens) came to 82%.

In the case of `COc1cc(C(=O)c2cn(-c3cccc(F)c3)cc2-c2ccccc2)cc(OC)c1OC`, the results for the pIC50 with MCF7 and against Tubulin were 6.46 and 5.54, respectively. For the same compound, the inhibition on Tubulin (Homo sapiens) amounted to 42%.

As to `COc1cc(C(=O)c2cn(-c3cccc(N)c3)cc2-c2ccccc2)cc(OC)c1OC`, the pIC50 with MCF7 is 7.13; at Tubulin, 5.96. On Tubulin (Homo sapiens), this compound showed an inhibition of 82%.

Take `Cc1ccc(NC(=O)c2ccc(CN3CCN(C)CC3)cc2)cc1Nc1nccc(-c2cccnc2)n1` [IMATINIB MESYLATE]: the pIC50 with LAMA-84 [1] and with LAMA-84 [2] was 7.00 in each case.

Turning to `COc1cc(C(=O)c2cn(-c3ccccc3F)cc2-c2ccccc2)cc(OC)c1OC`, the pIC50 in the test on MCF7 is 7.07; at Tubulin it was 5.70. The compound also came in with an inhibition on Tubulin (Homo sapiens) of 29%.

Take `COc1cc(C(=O)c2cn(-c3ccccc3)cc2-c2ccc(C)cc2)cc(OC)c1OC`: the values for the pIC50 in the test with MCF7 and at Tubulin were 6.55 and 5.66, respectively. The same compound yielded an inhibition at Tubulin (Homo sapiens) of 24%.

Turning to `COc1cc(C(=O)c2cn(-c3ccc(F)cc3)cc2-c2ccccc2)cc(OC)c1OC`, the pIC50 was 7.82 with MCF7, 5.89 against Tubulin, 6.74 with OVCAR-8 and 6.96 with NCI/ADR-RES. This compound displayed an inhibition at Tubulin (Homo sapiens) of 62%.

For `COc1cc(C(=O)c2cn(-c3ccccc3)cc2-c2ccccc2)cc(OC)c1OC`, the pIC50 is 7.46 in the test on MCF7 and 5.96 against Tubulin. The compound also displayed an inhibition at Tubulin (Homo sapiens) of 66%.
